Results on five molecules are retold here after PMC8969127 (Molecular Pharmacology, 2022).

Entries after “also recorded” stand apart in the source; their conditions may differ. Where two headings read alike, the source gives them in different places.

In assay [1] the target is T1, CatSper (Homo sapiens, UniProt Q7RTX7+Q86XQ3+Q8NEC5+Q96P56). The experiment in a line: Human sperm calcium influx assay, activation. Type of assay: cell-based. Particulars: for Emax: read-out: Emax, %, Steroid Alone; for effect on [Ca2+]i as activator: concentrations up to 10 µM. In short, it runs like this:
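Semen from healthy donors was liquefied at 37 °C, washed twice in low pH/low K+ buffer (pH 6.7, 0.2 mM CaCl2), then loaded with 10 µM Fluo-4-AM plus 1 mM probenecid, 30 min, room temperature, dark. On FLIPR, buffer was added first, then openers 2 min later. Fluorescence was read for 7 min at 2-s intervals. EC50 came from 8-point, 3-fold dilutions in duplicate, peak height, four-parameter fit. Emax is relative to 3 µM progesterone. Activators were retested with 30 µM mibefradil.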

The target of assay [2] is T1, CatSper. Conditions: read-out: EC50, patch-clamp electrophysiology; ref Lishko et al., 2011; cited from earlier work.
The target of assay [3] is T1, CatSper. Particulars: read-out: EC50, rapid-mixing calcium fluorimetry; ref Strunker et al., 2011; cited from earlier work.
Assay [4] concerns the target T1, CatSper. Format: cell-based. Conditions: for IC50: human sperm.
For assay [5], the target named is T1, CatSper. The experiment in a line: Activator concentration-response curves in the presence of increasing inhibitor. Type of assay: cell-based. An outline of the steps:
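Washed human donor sperm in low pH/low K+ buffer (pH 6.7) were loaded with 10 µM Fluo-4-AM plus 1 mM probenecid, 30 min, room temperature, dark. FLIPR read: ex 470–495/em 515–575 nm. Activator concentration-response curves were run with increasing concentrations of competitive antagonist, added 2 min before the activator. Activator EC50 values were taken from maximal peak height (four-parameter fit). pKB came from Schild regression.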

Another assay relates to human sperm. Nature of the assay: Computer-assisted sperm analysis. Type of assay: cell-based. Particulars: for effect on total and progressive sperm motility: up to 30 µM. An outline of the steps:
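Donor semen was liquefied ≥40 min at 37 °C, then swim-up in HAM's F10 for 1 h at 37 °C, 5% CO2. Cells were adjusted to 10x10^6/mL and capacitated in HAM's F10 with 5% BSA and 15 mM NaHCO3 at 37 °C, 5% CO2, with test compound or DMSO. HAM was induced with 100 nM progesterone or 100 nM PGE1. CASA at 37 °C used ≥10 fields, ≥200 cells. Motility classes came from VAP/VSL/VCL-derived LIN and STR, normalized to vehicle controls, ≥3 experiments.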

[6] abbreviates: pEC50, calcium influx, Steroid Alone, human sperm, mean ±SD.
The mark [7] stands for this setting: KB, Leff-Dougall analysis, averaged across the activators, PROG, PGE1 and l-sirenin.
Setting [8] is: Leff-Dougall pKB, opener PGE1, from IC50, mean ± SD.
[9] abbreviates: Leff-Dougall pKB, opener PROG, from IC50, mean ± SD.
Where [10] appears, read: Leff-Dougall pKB, opener l-Sirenin, from IC50, mean ± SD.
[11] abbreviates: pIC50, inhibition of PGE1-induced calcium influx, opener 10 nM PGE1 (EC80), mean ±SD.
Setting [12] is: pIC50, inhibition of l-sirenin-induced calcium influx, opener 3 µM l-sirenin (EC80), mean ±SD.
[13] abbreviates: Schild pKB, opener PGE1, mean ± standard error.
Where [14] appears, read: Schild pKB, opener PROG, mean ± standard error.
The mark [15] stands for this setting: Schild pKB, opener l-Sirenin, mean ± standard error.
Setting [16] is: average pKB, Schild analysis, averaged across the activators, PROG, PGE1 and l-sirenin, mean ±SD.

As for `CC(=O)[C@H]1CC[C@H]2[C@@H]3CCC4=CC(=O)CC[C@]4(C)[C@H]3CC[C@]12C` [compound 1, progesterone], the EC50 was 0.0037 µM at CatSper [1] (EC50, increase of [Ca2+]i in human sperm); 0.00372 µM at CatSper [1] (setting [6]); 0.0077 µM at CatSper [2]; 0.042 µM at CatSper [3]. Also, the maximal effect (Emax) at CatSper [1] was 111%. At CatSper [1] (then decayed slowly for up to 300 seconds), the “time at which the calcium signal peaked” value was around 100 s.

Take `C[C@]12CCC(=O)C=C1CC[C@@H]1[C@@H]2[C@@H](O)C[C@]2(C=O)[C@@H](C(=O)CO)CC[C@@H]12` [compound 6, aldosterone]: the “effect on [Ca2+]i as activator” value at CatSper [1] is “did not increase [Ca^2+]i; also recorded: negligible activity”. In addition, the Kb on CatSper [4] (setting [7]) was 5.1 µM; at CatSper [4] (setting [8]), 6.03 µM; on CatSper [4] (setting [9]) it was 3.47 µM; on CatSper [4] (setting [10]), 6.46 µM; at CatSper [5] (setting [13]), 724 µM; at CatSper [5] (setting [14]), 4.17 µM. The Kb on CatSper [5] (setting [15]) was 15.1 µM; on CatSper [5] (setting [16]), 36.3 µM. Further, the IC50 on CatSper [4] (setting [11]) was 57.5 µM; at CatSper [4] (setting [12]) it was 61.7 µM. The “effect on total and progressive sperm motility” value in the assay with human sperm (CASA, human sperm) is given as “no significant effect”.

Regarding `COCC(=O)O[C@]1(CCN(C)CCCc2nc3ccccc3[nH]2)CCc2cc(F)ccc2[C@@H]1C(C)C` [mibefradil], the “calcium influx elicited by the blocker itself” value at CatSper [1] (ML218 up to 100 µM, mibefradil at higher concentrations) is listed as “we did not observe a mibefradil-induced calcium influx”. Further, the “block of calcium influx for all modes of channel opening” value at CatSper [4] (blocker 30 µM) is given as “completely blocked influx”. Moreover, the IC50 at CatSper [4] (setting [11]) is 8.32 µM; at CatSper [4] (setting [12]), 8.13 µM. Also, the “concentration that completely ablated total and progressive motility” value in the assay on human sperm (CASA, human sperm) was 30 µM. Further, the “concentration that completely ablated HAM” value in the assay with human sperm (HAM induced with 100 nM PROG or 100 nM PGE1, 4 hours, capacitating conditions) was 10 µM.

For the molecule `C#C[C@]1(O)CC[C@H]2[C@@H]3CCC4=CC(=O)CC[C@@H]4[C@H]3CC[C@@]21CC` [compound 5, levonorgestrel], on CatSper [1], the EC50 is above 10 µM. The “effect on [Ca2+]i as activator” value on CatSper [1] is “negligible activity”. Moreover, the maximum response (Emax) on CatSper [1] is 15%. Also, the Kb on CatSper [4] (setting [7]) is 4.5 µM; on CatSper [4] (setting [8]) it was 3.16 µM; at CatSper [4] (setting [9]) it was 3.39 µM; on CatSper [4] (setting [10]), 8.51 µM; at CatSper [5] (setting [13]), 437 µM; at CatSper [5] (setting [14]), 0.158 µM. Besides, the values for the Kb on CatSper [5] (setting [15]) and at CatSper [5] (setting [16]) were 56.2 µM and 15.8 µM, respectively. In addition, the half-inhibitory concentration (IC50) was 30.2 µM on CatSper [4] (setting [11]) and 81.3 µM on CatSper [4] (setting [12]). Also, in the assay on human sperm (CASA, human sperm), the “effect on total and progressive sperm motility” value is recorded as “no significant effect”.

Regarding `CC(=O)O[C@]1(C(C)=O)CC[C@H]2[C@@H]3C[C@H](C)C4=CC(=O)CC[C@]4(C)[C@H]3CC[C@@]21C` [compound 4, medroxyprogesterone acetate], the “effect on [Ca2+]i as activator” value at CatSper [1] (listed as MPA) is “little effect on [Ca^2+]i; also recorded: negligible activity”. Besides, the EC50 at CatSper [1] (setting [6]) was above 10 µM. At CatSper [1], the Emax was 17%. Moreover, the Kb on CatSper [4] (setting [7]) was 1.6 µM; at CatSper [4] (setting [8]), 1 µM; on CatSper [4] (setting [9]), 0.692 µM; on CatSper [4] (setting [10]), 6.31 µM; at CatSper [4] (mean pKB, Leff-Dougall analysis, averaged across the activators, PROG, PGE1 and l-sirenin, mean ±SD), 1.66 µM; at CatSper [5] (setting [13]), 4.17 µM. Further, the Kb at CatSper [5] (setting [14]) is 0.646 µM; on CatSper [5] (setting [15]), 6.03 µM; on CatSper [5] (setting [16]), 2.51 µM. In addition, the IC50 is 9.77 µM on CatSper [4] (setting [11]) and 6.17 µM at CatSper [4] (setting [12]). In addition, the “effect on total and progressive sperm motility” value with human sperm (CASA, human sperm) is “reduced total and progressive motility at 30 µM but not at lower concentrations”.

The EC50 is the concentration that produces a half-maximal response. For orientation: Emax means the size of the effect at its maximum, as opposed to the concentration needed. Broadly, the IC50 is the concentration at which inhibition is half-maximal.
